Assays:
PDX tumour margins = test: Histological analysis; type: in vivo, NSG mice; conditions: PDX model, H&E and Ki-67, sixteen mammary tissue samples from eight mice
How it was run: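 Tumour-margin tissue (~2 mm³) taken at the 6 and 12 o'clock positions around resected PDX tumours in NSG mice. Samples were fixed 24 h in buffered 3.7% formalin, then moved to 70% ethanol. They were paraffin-embedded and cut into 4 μm sections for staining.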

[1] = system: TNBC MDA-MB-231 or ER-positive IOWA-1T tumours; test: Intraoperative imaging of orthotopic MFP xenografts, recurrence follow-up; type: in vivo, athymic mice; conditions: 0.5 mg/kg i.v.; for average volume of the recurrent tumours: four weeks after tumour resection
How it was run: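 MDA-MB-231 or IOWA-1T cells were injected s.c. at the nipple base into the fourth abdominal fat pad of athymic mice. Once tumours formed, mice received PBS, free dye or test compound at 0.5 mg/kg i.v. After 24 h, tumours were resected with a 2 mm margin under NIR camera monitoring. PBS controls were resected by palpation and direct visualization only. Adverse events during removal and later recurrence at the resection site were recorded.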

[2] = system: triple-negative PDX cells (stage IV) tumours; test: Image-guided tumour resection in a PDX tumour model, recurrence follow-up; type: in vivo, NSG mice; conditions: four weeks after image-guided surgery
How it was run: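 Female NSG mice, 4–5 weeks old, carried triple-negative PDX (stage IV) tumours in the mammary fat pads. At 200–300 mm³ they were randomized into five groups: test probe, free dye, two control peptide–dye conjugates, or PBS. Agents were given i.v. (tail vein) at an equivalent of 0.5 mg/kg. After 24 h, tumours were excised with a ~2 mm margin under NIR camera guidance (not for PBS). Wounds were sutured, and recurrence was assessed 4 weeks later.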

[3] = system: multiple subtypes of breast cancer; test: Overall recurrence in multiple breast cancer animal models; type: in vivo, mice
[4] = system: MDA-MB-231 human breast cancer tumours; type: in vivo, athymic mice; conditions: 0.2–1.0 mg/kg i.v., imaged 6–72 h, PDE unit, normal tissue thigh
How it was run: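 Female athymic mice, 4–5 weeks old, bore s.c. MDA-MB-231 tumours (1.0 × 10⁶ cells, right back). They received test compound or free dye i.v. (tail vein) at 0.2, 0.5 or 1 mg/kg. Prescans were taken before injection, and 800 nm NIR imaging followed at 6–72 h. The tumour-to-background ratio used ROIs over the whole tumour and over normal tissue (thigh muscle). Statistics: ANOVA.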

[5] = cited from earlier work

Compound | positive margin rate (PDX tumour margins) | adverse events related to administration during tumour removal [1] | average volume of the recurrent tumours [1] [mm^3] | average volume of the recurrent tumours [2] [mm^3] | specificity ([3]; from tumour recurrence rate 8%, N = 2/24) [%] | average recurrent tumour volume, multiple subtypes of breast cancer ([3]; Figures 4,6 pooled) [mm^3] | tumour/normal tissue ratio of NIR signal [4] | stability [5] | water solubility [5]
ICG-p28: NIR fluorescence imaging probe composed of tumour-targeting peptide p28 and the NIR dye indocyanine green (ICG) | malignant cell free margin | no apparent adverse events | 197 | 403 | 92 | – | – | – | –
CC1(C)C(/C=C/C=C/C=C/C=C2\N(CCCCS(=O)(=O)O)c3ccc4ccccc4c3C2(C)C)=[N+](CCCCS(=O)(=O)[O-])c2ccc3ccccc3c21 [ICG, indocyanine green] | – | no apparent adverse events | 423 | 1952 | – | 1188 | ~1 | – | –
p28: Pseudomonas aeruginosa azurin-derived cell-penetrating peptide, tested in two phase I clinical trials | – | – | – | – | – | – | – | stable | highly water soluble

From article PMC8814381 (EBioMedicine, 2022)
